Test results: ChEMBL document CHEMBL4673305, “Azodyrecins A-C: Azoxides from a Soil-Derived Streptomyces Species” (J Nat Prod, 2020)
Activity calls are given as the source filed them. The rule behind the calls is not given here.

Tests used:
HL-60 = assay: Cytotoxicity against human HL-60 cells assessed as reduction in cell viability after 48 hrs by AlamarBlue assay; assay type: functional, cell-based
Summary of the method: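 HL-60 cells grown at 37 °C, 5% CO2, seeded at 2 x 10⁵ cells/mL. Compound in DMSO was dispensed acoustically at 10 concentrations (top 10 µM, 1:2 dilutions). After 48 h, AlamarBlue was added for a further 5 h and fluorescence read (ex 544/em 590 nm). DMSO-only wells served as maximal growth; medium-only wells gave background correction.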

[1] = Toxicity in Artemia salina assessed as mortality at 10 ug/ml after 24 hrs by Meyer method; settings: at 10 µg/mL
Summary of the method: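 Brine shrimp test after Meyer, modified. Artemia salina eggs were hatched in artificial seawater. Tubes held 30–40 nauplii in 4.95 mL seawater, plus 50 µL DMSO solution of compound (final 10 µg/mL). Elaiophylin was the positive control and DMSO alone the negative control. Mortality was scored after 24 h.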

Vibrio anguillarum = assay: Antimicrobial activity against Vibrio anguillarum 90-11-287 assessed as reduction in microbial growth after 24 hrs by agar well diffusion assay; assay type: functional, organism-based
Summary of the method: (§1)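 Agar well diffusion on Instant Ocean agar (3% Instant Ocean, 3.33 g/L casamino acids, 4 g/L glucose, 10 g/L agar) seeded with pathogen. Wells 4 mm in diameter, 32-38 mm apart, each got 30 µL of a 100 µg/100 µL MeOH solution. Medium and MeOH wells were controls; the positive control was sterile-filtered supernatant of tropodithietic acid-producing Phaeobacter inhibens DSM17395. Incubated 24 h at 25 °C; inhibition zone diameter measured.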

Candida albicans = assay: Antifungal activity against Candida albicans IBT 654.38 assessed as reduction in microbial growth after 16 to 24 hrs by agar well diffusion assay; assay type: functional, organism-based; settings: time 16-24 hrs, in the assay text read “paper disk diffusion assay” for “agar well diffusion assay”
Summary of the method: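 Disk diffusion: a glucose–peptone agar base layer (pH 4.8) was inoculated with the yeast. 6 mm paper disks carried 80 µg compound applied in CH2Cl2 and were dried under sterile conditions before placing. Incubated 28 °C for 16–24 h; inhibition zone diameter measured.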

Staphylococcus aureus = assay: Antimicrobial activity against Staphylococcus aureus 8325 assessed as reduction in microbial growth after 24 hrs by agar well diffusion assay; assay type: functional, organism-based; summary of the method: as §1

Row | Structure (SMILES) | IC50 (HL-60; hl-60) | mortality at 24 h, 10 ug/ml [1] | Activity (Vibrio anguillarum) | Activity (Candida albicans) | Activity (Staphylococcus aureus) | IC50 (HL-60; Homo sapiens, HL-60, 48 h, read-out: IC50)
1 | COC(=O)[C@H](C)/N=[N+]([O-])/C=C\CCCCCCCCCC(C)C | Nd(Unstable) | 100% | inactive | inactive | inactive | 
2 | COC(=O)[C@H](C)/N=[N+]([O-])/C=C/CCCCCCCCCC(C)C |  |  | inactive |  | inactive | 
3 | CCC(C)CCCCCCCCC/C=C\[N+]([O-])=N\[C@@H](C)C(=O)OC (some centres undefined) |  |  |  |  |  | 2200 nM
4 | CC[C@@H]1[C@@H](C)O[C@@](O)([C@@H](C)[C@H](O)[C@H](C)[C@H]2OC(=O)/C=C/C=C/[C@H](C)[C@@H]([C@@H](C)[C@@H](O)[C@H](C)[C@@]3(O)C[C@@H](O[C@H]4C[C@H](O)[C@H](O)[C@H](C)O4)[C@H](CC)[C@@H](C)O3)OC(=O)/C=C/C=C/[C@@H]2C)C[C@H]1O[C@H]1C[C@H](O)[C@H](O)[C@H](C)O1 |  | 78% |  |  |  | 
